The structures appear in SMILES notation. Numbered stars: 1 amine (or outer) side, 2 acyl side, 3 side chain; on linkers, the order of the positions; unused ones are H or OH. Bridge positions count the residues as written; N and C are the ends. Square brackets hold non-standard residues; d marks the D form. Peptide text beside a SMILES is read from it. * marks the point of attachment. Tyr(Nα-carbamoyl) = NC(=O)N[C@@H](Cc1ccc(O)cc1)C(=O)*; X3 = C[C@H](c1c[nH]c2ccccc12)[C@@H](N[*:1])C(=O)[*:2]; Trp(βS-Me) = C[C@@H](c1c[nH]c2ccccc12)[C@H](N)C(=O)O

Experiment [1] addresses Somatostatin receptor type 1 (Homo sapiens, UniProt P30872). Nature of the experiment: Binding affinity towards human somatostatin receptor type 1 using [125I][Leu8,D-Trp22,Tyr25]SRIF-28 as radioligand. In outline:
(§1)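 Receptor autoradiography on 20-µm cryostat sections of pellets of cells stably expressing the cloned human receptor. Cell hosts: sst1 CHO-K1, sst2 CCL39, sst3 CCL39, sst5 CHO-K1. Sections were incubated with radioligand at 30 000 cpm/100 µL and displaced by unlabeled peptide from 0.1 to 1000 nM. SRIF-28 was run in parallel as control. IC50 was obtained by computer-assisted image quantification against calibrated isotope tissue standards.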

For experiment [2], the target named is Somatostatin receptor type 2 (Homo sapiens, UniProt P30874). Nature of the experiment: Binding affinity towards human somatostatin receptor type 2 using [125I][Leu8,D-Trp22,Tyr25]SRIF-28 as radioligand. In outline:
as §1

Experiment [3] addresses Somatostatin receptor type 4 (Homo sapiens, UniProt P31391). Nature of the experiment: Binding affinity towards human somatostatin receptor type 4 using [125I][Leu8,D-Trp22,Tyr25]SRIF-28 as radioligand.
Experiment [4] concerns the target Somatostatin receptor type 3 (Homo sapiens, UniProt P32745). In words: Binding affinity towards human somatostatin receptor type 3 using [125I][Leu8,D-Trp22,Tyr25]SRIF-28 as radioligand. In outline: as §1
Experiment [5] addresses Somatostatin receptor type 5 (Homo sapiens, UniProt P35346). Nature of the experiment: Binding affinity towards human somatostatin receptor type 5 using [125I][Leu8,D-Trp22,Tyr25]SRIF-28 as radioligand. Summed up:
as §1

Sequence of Somatostatin receptor type 2 (P30874 whole entry): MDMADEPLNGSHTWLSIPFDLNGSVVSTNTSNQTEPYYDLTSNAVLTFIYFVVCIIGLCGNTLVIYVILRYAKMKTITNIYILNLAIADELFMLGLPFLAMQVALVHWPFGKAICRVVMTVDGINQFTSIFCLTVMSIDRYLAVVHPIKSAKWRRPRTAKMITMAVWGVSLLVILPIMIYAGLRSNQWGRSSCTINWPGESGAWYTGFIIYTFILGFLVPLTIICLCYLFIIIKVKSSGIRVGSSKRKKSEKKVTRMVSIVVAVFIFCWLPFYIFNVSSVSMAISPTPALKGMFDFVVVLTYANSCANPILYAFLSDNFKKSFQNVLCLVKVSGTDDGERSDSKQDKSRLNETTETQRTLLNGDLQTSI
Sequence of Somatostatin receptor type 1 (P30872 whole entry): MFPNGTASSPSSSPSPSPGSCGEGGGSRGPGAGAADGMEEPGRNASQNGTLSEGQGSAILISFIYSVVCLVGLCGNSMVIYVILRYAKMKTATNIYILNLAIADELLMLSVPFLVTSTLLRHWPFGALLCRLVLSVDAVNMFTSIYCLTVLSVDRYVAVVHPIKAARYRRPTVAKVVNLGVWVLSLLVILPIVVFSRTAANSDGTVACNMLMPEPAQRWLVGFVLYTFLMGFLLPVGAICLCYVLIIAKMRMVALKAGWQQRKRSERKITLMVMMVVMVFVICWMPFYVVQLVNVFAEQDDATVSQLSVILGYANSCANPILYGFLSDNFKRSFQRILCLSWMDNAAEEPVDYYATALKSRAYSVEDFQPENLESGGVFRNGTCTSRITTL
Sequence of Somatostatin receptor type 4 (P31391 whole entry): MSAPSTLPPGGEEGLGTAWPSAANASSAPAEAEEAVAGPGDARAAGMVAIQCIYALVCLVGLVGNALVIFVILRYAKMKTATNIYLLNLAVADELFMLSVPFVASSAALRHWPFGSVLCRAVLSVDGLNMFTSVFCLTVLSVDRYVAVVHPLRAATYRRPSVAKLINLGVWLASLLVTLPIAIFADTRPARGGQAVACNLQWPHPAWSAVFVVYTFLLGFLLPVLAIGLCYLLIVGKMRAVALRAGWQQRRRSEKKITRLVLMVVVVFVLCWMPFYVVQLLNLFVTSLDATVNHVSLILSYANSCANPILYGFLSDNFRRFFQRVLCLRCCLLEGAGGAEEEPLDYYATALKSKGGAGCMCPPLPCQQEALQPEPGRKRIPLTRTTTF
Sequence of Somatostatin receptor type 5 (P35346 whole entry): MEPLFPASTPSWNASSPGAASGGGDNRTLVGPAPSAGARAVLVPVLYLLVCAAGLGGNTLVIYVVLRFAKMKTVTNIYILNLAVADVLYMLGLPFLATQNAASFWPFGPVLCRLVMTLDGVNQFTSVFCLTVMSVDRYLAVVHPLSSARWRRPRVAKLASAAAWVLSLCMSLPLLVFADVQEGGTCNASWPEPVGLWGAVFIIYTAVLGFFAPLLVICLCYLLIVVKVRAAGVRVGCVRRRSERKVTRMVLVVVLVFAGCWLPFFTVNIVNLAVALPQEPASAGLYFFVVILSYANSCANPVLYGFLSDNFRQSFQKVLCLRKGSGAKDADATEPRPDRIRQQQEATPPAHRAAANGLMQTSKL
Sequence of Somatostatin receptor type 3 (P32745 whole entry): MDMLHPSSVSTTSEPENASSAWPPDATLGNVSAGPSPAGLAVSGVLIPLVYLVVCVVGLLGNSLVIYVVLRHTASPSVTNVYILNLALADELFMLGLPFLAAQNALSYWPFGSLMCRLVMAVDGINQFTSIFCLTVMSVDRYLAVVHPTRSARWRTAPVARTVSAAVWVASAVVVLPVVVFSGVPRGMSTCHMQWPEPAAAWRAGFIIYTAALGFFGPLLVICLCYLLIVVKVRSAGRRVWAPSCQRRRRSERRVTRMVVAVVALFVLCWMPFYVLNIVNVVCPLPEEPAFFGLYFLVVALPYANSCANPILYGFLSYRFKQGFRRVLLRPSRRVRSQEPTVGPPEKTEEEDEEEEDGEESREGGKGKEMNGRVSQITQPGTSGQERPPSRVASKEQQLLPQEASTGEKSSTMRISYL

On to `C[C@@H]1NC(=O)[C@H](Cc2ccccc2)NC(=O)[C@@H](N)CSSC[C@@H](C(=O)O)NC(=O)[C@H](Cc2ccccc2)NC(=O)[C@H]([C@@H](C)O)NC(=O)[C@H](CCCCN)NC(=O)[C@@H](Cc2c[nH]c3ccccc23)NC1=O`, for which the IC50 in experiment [1] is > 1000 nM.

On to `C[C@@H]1NC(=O)[C@H](Cc2ccccc2)NC(=O)[C@@H](NC(=O)[C@@H](N)Cc2ccc(O)cc2)CSSC[C@@H](C(=O)O)NC(=O)[C@H](Cc2ccccc2)NC(=O)[C@H]([C@@H](C)O)NC(=O)[C@H](CCCCN)NC(=O)[C@H](Cc2c[nH]c3ccccc23)NC1=O`, for which the IC50 in experiment [1] was > 1000 nM.

Consider `C[C@@H](O)[C@@H]1NC(=O)[C@H](CCCCN)NC(=O)[C@H](Cc2c[nH]c3ccccc23)NC(=O)[C@H](Cc2ccccc2)NC(=O)[C@H](Cc2ccccc2)NC(=O)[C@@H](NC(=O)[C@@H](N)Cc2ccc(O)cc2)CSSC[C@@H](C(=O)O)NC(=O)[C@H](Cc2ccccc2)NC1=O` (H-YCFFWKTFC-OH; disulfide 2-9), for which the IC50 in experiment [1] amounted to 13 nM; in experiment [2], 179 nM; in experiment [3], 1.6 nM; in experiment [4], 57 nM.

As to `C[C@@H](O)[C@@H]1NC(=O)[C@H](CCCCN)NC(=O)[C@H](Cc2c[nH]c3ccccc23)NC(=O)[C@H](Cc2ccccc2)NC(=O)[C@H](Cc2ccccc2)NC(=O)[C@@H](N)CSSC[C@@H](C(=O)O)NC(=O)[C@H](Cc2ccccc2)NC1=O` (H-CFFWKTFC-OH; disulfide 1-8), the 50% inhibitory concentration (IC50) in experiment [1] stood at 5.3 nM; in experiment [2] it was 130 nM; in experiment [3], 0.7 nM; in experiment [5], 14 nM; in experiment [4], 13 nM.

`C[C@@H](O)[C@@H]1NC(=O)[C@H](CCCCN)NC(=O)[C@H]([C@@H](C)c2c[nH]c3ccccc23)NC(=O)[C@H](Cc2ccccc2)NC(=O)[C@H](Cc2ccccc2)NC(=O)[C@@H](N)CSSC[C@@H](C(=O)O)NC(=O)[C@H](Cc2ccccc2)NC1=O` (H-CFF[Trp(βS-Me)]KTFC-OH; disulfide 1-8): the IC50 in experiment [1] came to 21 nM; in experiment [2] it was 27 nM; in experiment [3], 1.8 nM; in experiment [5], 221 nM; in experiment [4] it was 330 nM.

Consider `C[C@@H](O)[C@@H]1NC(=O)[C@H](CCCCN)NC(=O)[C@H](Cc2c[nH]c3ccccc23)NC(=O)[C@H](Cc2ccc(N)cc2)NC(=O)[C@H](Cc2ccccc2)NC(=O)[C@@H](N)CSSC[C@@H](C(=O)O)NC(=O)[C@H](Cc2ccccc2)NC1=O`, for which, in experiment [4], the half-inhibitory concentration (IC50) is > 1000 nM.

On to `C[C@@H]1NC(=O)[C@H](Cc2ccccc2)NC(=O)[C@@H](N)CSSC[C@@H](C(=O)O)NC(=O)[C@H](Cc2ccccc2)NC(=O)[C@H]([C@@H](C)O)NC(=O)[C@H](CCCCN)NC(=O)[C@H](Cc2c[nH]c3ccccc23)NC1=O`, for which, in experiment [1], the IC50 is > 1000 nM.

As for `C[C@@H](O)[C@@H]1NC(=O)[C@H](CCCCN)NC(=O)[C@H](Cc2c[nH]c3ccccc23)NC(=O)[C@H](Cc2ccc(N)cc2)NC(=O)[C@H](Cc2ccccc2)NC(=O)[C@@H](NC(N)=O)CSSC[C@@H](C(=O)O)NC(=O)[C@H](Cc2ccc(O)cc2)NC1=O`, the IC50 in experiment [2] is > 1000 nM.

Turning to `C[C@@H](O)[C@@H]1NC(=O)[C@H](CCCCN)NC(=O)[C@@H](Cc2c[nH]c3ccccc23)NC(=O)[C@H](Cc2ccc(O)cc2)NC(=O)[C@H](Cc2ccccc2)NC(=O)[C@@H](N)CSSC[C@@H](C(=O)O)NC(=O)[C@H](Cc2ccccc2)NC1=O`, the IC50 stood at 117 nM in experiment [1]; 25.7 nM in experiment [2]; 1.8 nM in experiment [3]; 20.3 nM in experiment [5]; 35.7 nM in experiment [4].

The compound `COC(=O)[C@H](CCCN=C(N)N)NC(=O)CCCc1c(-c2ccccc2)[nH]c2c(F)cc(F)cc12` displayed an IC50 in experiment [3] of 4.2 nM.

As for `C[C@H](c1c[nH]c2ccccc12)[C@H]1NC(=O)[C@H](Cc2ccccc2)NC(=O)[C@H](Cc2ccccc2)NC(=O)[C@@H](N)CSSC[C@@H](C(=O)O)NC(=O)[C@H](Cc2ccccc2)NC(=O)[C@H]([C@@H](C)O)NC(=O)[C@H](CCCCN)NC1=O` (H-CFF[X3]KTFC-OH; disulfide 1-8), the IC50 in experiment [1] came to 49 nM; in experiment [2], 40 nM; in experiment [3], 4 nM; in experiment [5] it was 42 nM; in experiment [4] it was 53 nM.

On to `C[C@@H](O)[C@@H]1NC(=O)[C@H](CCCCN)NC(=O)[C@@H](Cc2c[nH]c3ccccc23)NC(=O)[C@H](Cc2ccccc2)NC(=O)[C@H](Cc2ccccc2)NC(=O)[C@@H](NC(N)=O)CSSC[C@@H](C(=O)O)NC(=O)[C@H](Cc2ccc(O)cc2)NC1=O` (stereo in doubt), for which the concentration for half-maximal inhibition (IC50) was 55 nM in experiment [1], 52 nM in experiment [2], 1 nM in experiment [3] and 16 nM in experiment [4].

Turning to `C[C@@H](O)[C@@H]1NC(=O)[C@H](CCCCN)NC(=O)[C@@H](Cc2c[nH]c3ccccc23)NC(=O)[C@H](Cc2ccccc2)NC(=O)[C@H](Cc2ccccc2)NC(=O)[C@@H](N)CSSC[C@@H](C(=O)O)NC(=O)[C@H](Cc2ccccc2)NC1=O` (H-CFF[dW]KTFC-OH; disulfide 1-8), the IC50 in experiment [1] came out at 27 nM; in experiment [2] it was 41 nM; in experiment [3] it was 1.8 nM; in experiment [5] it was 46 nM; in experiment [4] it was 13 nM.

Take `C[C@@H](O)[C@@H]1NC(=O)[C@H](CCCCN)NC(=O)[C@H](Cc2c[nH]c3ccccc23)NC(=O)[C@H](Cc2ccc(N)cc2)NC(=O)[C@H](Cc2ccccc2)NC(=O)[C@@H](NC(=O)[C@H](Cc2ccc(O)c(I)c2)NC(N)=O)CSSC[C@@H](C(=O)O)NC(=O)[C@H](Cc2ccccc2)NC1=O`: the 50% inhibitory concentration (IC50) is > 1000 nM in experiment [1]; > 1000 nM in experiment [2]; 8.8 nM in experiment [3]; 990 nM in experiment [5]; 325 nM in experiment [4].

As to `C[C@@H](O)[C@@H]1NC(=O)[C@H](CCCCN)NC(=O)[C@H](Cc2c[nH]c3ccccc23)NC(=O)[C@H](Cc2ccccc2)NC(=O)[C@H](Cc2ccccc2)NC(=O)[C@@H](N)CSSC[C@@H](C(=O)O)NC(=O)[C@H](Cc2ccc(O)cc2)NC1=O` (stereo in doubt), the 50% inhibitory concentration (IC50) in experiment [1] was found to be 6.5 nM; in experiment [2], 43 nM; in experiment [3] it was 1.3 nM; in experiment [5], 24 nM; in experiment [4], 10 nM.

For `C[C@@H](O)[C@@H]1NC(=O)[C@H](CCCCN)NC(=O)[C@H](Cc2c[nH]c3ccccc23)NC(=O)[C@H](Cc2ccc(O)cc2)NC(=O)[C@H](Cc2ccccc2)NC(=O)[C@@H](N)CSSC[C@@H](C(=O)O)NC(=O)[C@H](Cc2ccccc2)NC1=O`, the IC50 in experiment [1] was 27 nM; in experiment [2], 54 nM; in experiment [3], 1.3 nM; in experiment [5], 63 nM; in experiment [4], 22 nM.

On to `C[C@@H](O)[C@@H]1NC(=O)[C@H](CCCCN)NC(=O)[C@@H](Cc2c[nH]c3ccccc23)NC(=O)[C@H](Cc2ccc(N)cc2)NC(=O)[C@H](Cc2ccccc2)NC(=O)[C@@H](NC(N)=O)CSSC[C@@H](C(=O)O)NC(=O)[C@H](Cc2ccc(O)cc2)NC1=O`, for which, in experiment [1], the IC50 was > 1000 nM.

Take `C[C@@H](O)[C@@H]1NC(=O)[C@H](CCCCN)NC(=O)[C@H](Cc2c[nH]c3ccccc23)NC(=O)[C@H](CCCN)NC(=O)[C@H](Cc2ccccc2)NC(=O)[C@@H](NC(=O)[C@H](Cc2ccc(O)cc2)NC(N)=O)CSSC[C@@H](C(=O)O)NC(=O)[C@H](Cc2ccccc2)NC1=O`: the IC50 is 99 nM in experiment [1], 561 nM in experiment [2], 2.1 nM in experiment [3] and > 1000 nM in experiment [4].

For `C[C@@H](O)[C@@H]1NC(=O)[C@H](CCCCN)NC(=O)[C@H]([C@@H](C)c2c[nH]c3ccccc23)NC(=O)[C@H](Cc2ccccc2)NC(=O)[C@H](Cc2ccccc2)NC(=O)[C@@H](NC(=O)[C@@H](N)Cc2ccc(O)cc2)CSSC[C@@H](C(=O)O)NC(=O)[C@H](Cc2ccccc2)NC1=O` (H-YCFF[Trp(βS-Me)]KTFC-OH; disulfide 2-9), the concentration for half-maximal inhibition (IC50) in experiment [1] turned out to be 88 nM; in experiment [2], 48 nM; in experiment [3] it was 0.9 nM; in experiment [4], 116 nM.

In the case of `CC(O)[C@@H]1NC(=O)[C@H](CCCCN)NC(=O)[C@H](Cc2c[nH]c3ccccc23)NC(=O)[C@H](Cc2ccc(N)cc2)NC(=O)C(Cc2ccccc2)NC(=O)C(NC(N)=O)CSSC[C@@H](C(=O)O)NC(=O)[C@H](Cc2ccccc2)NC1=O` (single isomer, unassigned), the half-maximal inhibitory concentration (IC50) in experiment [2] is > 1000 nM; in experiment [3], 1.5 nM; in experiment [5], > 1000 nM.

Regarding `C[C@@H]1NC(=O)[C@H](Cc2ccccc2)NC(=O)[C@@H](NC(=O)[C@@H](N)Cc2ccc(O)cc2)CSSC[C@@H](C(=O)O)NC(=O)[C@H](Cc2ccccc2)NC(=O)[C@H]([C@@H](C)O)NC(=O)[C@H](CCCCN)NC(=O)[C@@H]([C@@H](C)c2c[nH]c3ccccc23)NC1=O`, the IC50 is > 1000 nM in experiment [1], 46 nM in experiment [2], 5.6 nM in experiment [3] and 381 nM in experiment [4].

`C[C@@H]1NC(=O)[C@H](Cc2ccccc2)NC(=O)[C@@H](NC(=O)[C@H](Cc2ccc(O)cc2)NC(N)=O)CSSC[C@@H](C(=O)O)NC(=O)[C@H](Cc2ccccc2)NC(=O)[C@H]([C@@H](C)O)NC(=O)[C@H](CCCCN)NC(=O)[C@H](Cc2c[nH]c3ccccc23)NC1=O` ({Tyr(Nα-carbamoyl)}-CFAWKTFC-OH; disulfide 1-8): the IC50 is > 1000 nM in experiment [1], 2.4 nM in experiment [3] and > 1000 nM in experiment [5].

The values are drawn from ChEMBL document CHEMBL1144907, “Novel sst(4)-selective somatostatin (SRIF) agonists. 3. Analogues amenable to radiolabeling” (J Med Chem, 2003).
